Experimental data taken from ChEMBL document CHEMBL1139172, “Identification, synthesis, and biological evaluation of novel pyrazoles as low molecular weight luteinizing hormone receptor agonists” (Bioorg Med Chem Lett, 2007).

Key:
[1] = target: Lutropin-choriogonadotropic hormone receptor (Rattus norvegicus) (UniProt P16235); experiment: Efficacy at LH receptor in Sprague-Dawley rat Leydig cells assessed as production of testosterone after 3 hrs; format: cell-based
Outline: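 Leydig cells from male Sprague–Dawley rats aged 21–40 days. Decapsulated testis digested 15 min at 37 °C, 5% CO2, in phenol red-free DMEM/F12 with 0.1% collagenase. Washed cells plated at 350,000/well in phenol red-free DMEM/F12 with 0.1% BSA and stimulated 3 h. After centrifugation, medium testosterone measured by ELISA. ED50 and efficacy derived.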

[2] = target: T1, Lutropin-choriogonadotropic hormone receptor (Homo sapiens, UniProt P22888); experiment: Agonist activity at human LH receptor expressed in CHO cells assessed as production of cAMP after 60 mins by SPA; format: functional, cell-based
T1 sequence (P22888 whole entry): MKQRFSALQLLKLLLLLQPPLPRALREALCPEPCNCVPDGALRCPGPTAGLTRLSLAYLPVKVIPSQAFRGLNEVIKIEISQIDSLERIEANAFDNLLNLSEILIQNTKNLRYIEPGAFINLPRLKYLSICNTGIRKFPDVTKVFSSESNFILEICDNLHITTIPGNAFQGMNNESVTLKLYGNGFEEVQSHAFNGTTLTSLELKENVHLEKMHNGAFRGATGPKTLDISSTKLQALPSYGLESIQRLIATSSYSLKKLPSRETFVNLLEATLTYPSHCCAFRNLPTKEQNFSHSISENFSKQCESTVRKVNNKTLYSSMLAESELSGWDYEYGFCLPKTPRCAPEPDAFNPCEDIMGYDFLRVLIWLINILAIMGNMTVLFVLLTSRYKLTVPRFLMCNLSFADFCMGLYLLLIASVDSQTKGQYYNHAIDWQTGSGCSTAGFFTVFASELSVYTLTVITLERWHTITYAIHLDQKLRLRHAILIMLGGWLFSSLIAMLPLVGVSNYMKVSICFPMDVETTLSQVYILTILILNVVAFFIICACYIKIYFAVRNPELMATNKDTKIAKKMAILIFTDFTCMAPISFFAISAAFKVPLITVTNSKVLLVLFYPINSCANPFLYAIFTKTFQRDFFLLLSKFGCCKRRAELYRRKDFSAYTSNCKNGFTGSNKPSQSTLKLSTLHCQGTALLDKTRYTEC

[3] = target: T1, Lutropin-choriogonadotropic hormone receptor; experiment: Agonist activity at human LH receptor expressed in CHO cells assessed as production of cAMP after 60 mins by SPA relative to luteinizing harmone; format: functional, cell-based
[4] = test system: Rattus norvegicus; experiment: Induction of testosterone in Sprague-Dawley rat at 4 to 32 mg/kg, ip by radioimmunoassay; format: functional, organism-based
Outline: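 Adult Sprague–Dawley rats implanted subcutaneously in the scapular region on day 1 with a 7-day slow-release pellet of 7.5 mg diethylstilbestrol. Two days later, ip injection of 0, 4, 16 or 32 mg/kg; 3 rats per group. Blood taken by retro-orbital plexus 2 h after dosing; serum frozen at -80 °C. Testosterone measured by ELISA (legend says radioimmunoassay), with standard deviations.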

Chain of Lutropin-choriogonadotropic hormone receptor (Rattus norvegicus) (P16235 whole entry): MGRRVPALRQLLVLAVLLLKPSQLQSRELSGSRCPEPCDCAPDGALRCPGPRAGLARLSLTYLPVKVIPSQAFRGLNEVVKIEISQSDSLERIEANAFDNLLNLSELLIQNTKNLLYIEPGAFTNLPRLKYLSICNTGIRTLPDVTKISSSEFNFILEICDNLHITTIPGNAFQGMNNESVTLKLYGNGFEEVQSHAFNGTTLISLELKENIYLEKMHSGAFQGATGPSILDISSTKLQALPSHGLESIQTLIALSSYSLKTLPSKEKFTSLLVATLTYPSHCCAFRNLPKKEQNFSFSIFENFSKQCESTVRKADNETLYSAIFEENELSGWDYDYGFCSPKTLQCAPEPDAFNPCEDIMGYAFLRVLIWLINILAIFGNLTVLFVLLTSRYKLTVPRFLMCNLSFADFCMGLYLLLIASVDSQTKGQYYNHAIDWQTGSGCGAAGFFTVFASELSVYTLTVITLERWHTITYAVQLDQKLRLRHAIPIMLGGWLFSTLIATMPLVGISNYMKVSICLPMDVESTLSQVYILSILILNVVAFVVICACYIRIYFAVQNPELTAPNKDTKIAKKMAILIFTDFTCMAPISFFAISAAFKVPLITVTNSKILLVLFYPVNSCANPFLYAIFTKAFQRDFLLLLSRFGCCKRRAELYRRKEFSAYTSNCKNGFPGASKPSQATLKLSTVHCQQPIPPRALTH

Row | ED50 [1] [nM] | Efficacy [1] [%] | EC50 [2] [nM] | Activity [3] [%] | Structure (SMILES) | Activity [4]
1 | 1310 | 78 | 20 | 70 | CC(C)(C)c1ccc(-n2nc(-c3cccnc3)cc2CCCCC(=O)N[C@@H](Cc2ccc(O)cc2)C(N)=O)cc1 | Dose-dependent effect
2 | – | – | > 100000 | – | CC(C)(C)c1ccc(-n2nc(-c3ccncc3)cc2NCCCC(=O)N[C@@H](Cc2ccc(O)cc2)C(N)=O)cc1 | –
3 | – | – | 250 | 55 | CC(C)(C)c1ccc(-n2nc(-c3ccncc3)cc2CCCCC(=O)N[C@@H](Cc2ccc(O)cc2)C(N)=O)cc1 | –
4 | – | – | 150 | 41 | CC(C)(C)c1ccc(-n2nc(-c3ccccn3)cc2CCCCCC(=O)N[C@@H](Cc2cccc(O)c2)C(N)=O)cc1 | –
5 | – | – | > 100000 | – | CC(C)(C)c1ccc(-n2nc(-c3cccnc3)cc2CCC(=O)N[C@@H](Cc2ccc(O)cc2)C(N)=O)cc1 | –
6 | – | – | 170 | 78 | CC(C)(C)c1ccc(-n2nc(-c3ccccn3)cc2CCCCCC(=O)N[C@H](C(N)=O)c2ccc(O)cc2)cc1 | –
7 | – | – | 12100 | 72 | CC(C)(C)Oc1ccc(C[C@H](NC(=O)CCCCc2cc(-c3cccnc3)nn2-c2ccc(C(C)(C)C)cc2)C(N)=O)cc1 | –
8 | – | – | 2300 | – | CC(C)(C)c1ccc(-n2nc(CCCCC(=O)N[C@@H](Cc3ccc(O)cc3)C(N)=O)cc2-c2ccncc2)cc1 | –
9 | – | – | 80 | 45 | CC(C)(C)c1ccc(-n2nc(-c3cccnc3)cc2CCCCC(=O)NCCc2ccc(O)cc2)cc1 | –
10 | – | – | 500 | 19 | CC(C)(C)c1ccc(-n2nc(-c3cc4ccccc4cn3)cc2-c2cccc(C(=O)N[C@@H](Cc3ccc(O)cc3)C(N)=O)c2)cc1 | –
11 | – | – | 190 | 66 | CC(C)(C)c1ccc(-n2nc(-c3ccncc3)cc2CCCCC(=O)N[C@H](CC(N)=O)Cc2ccc(O)cc2)cc1 | –
